Assay results of several laboratories.
Lines come from different studies, so protocols differ.
Target: Ephrin type-B receptor 2 (EPHB2, Homo sapiens, UniProt P29323)
Residues used in one study (P29323 1-1055): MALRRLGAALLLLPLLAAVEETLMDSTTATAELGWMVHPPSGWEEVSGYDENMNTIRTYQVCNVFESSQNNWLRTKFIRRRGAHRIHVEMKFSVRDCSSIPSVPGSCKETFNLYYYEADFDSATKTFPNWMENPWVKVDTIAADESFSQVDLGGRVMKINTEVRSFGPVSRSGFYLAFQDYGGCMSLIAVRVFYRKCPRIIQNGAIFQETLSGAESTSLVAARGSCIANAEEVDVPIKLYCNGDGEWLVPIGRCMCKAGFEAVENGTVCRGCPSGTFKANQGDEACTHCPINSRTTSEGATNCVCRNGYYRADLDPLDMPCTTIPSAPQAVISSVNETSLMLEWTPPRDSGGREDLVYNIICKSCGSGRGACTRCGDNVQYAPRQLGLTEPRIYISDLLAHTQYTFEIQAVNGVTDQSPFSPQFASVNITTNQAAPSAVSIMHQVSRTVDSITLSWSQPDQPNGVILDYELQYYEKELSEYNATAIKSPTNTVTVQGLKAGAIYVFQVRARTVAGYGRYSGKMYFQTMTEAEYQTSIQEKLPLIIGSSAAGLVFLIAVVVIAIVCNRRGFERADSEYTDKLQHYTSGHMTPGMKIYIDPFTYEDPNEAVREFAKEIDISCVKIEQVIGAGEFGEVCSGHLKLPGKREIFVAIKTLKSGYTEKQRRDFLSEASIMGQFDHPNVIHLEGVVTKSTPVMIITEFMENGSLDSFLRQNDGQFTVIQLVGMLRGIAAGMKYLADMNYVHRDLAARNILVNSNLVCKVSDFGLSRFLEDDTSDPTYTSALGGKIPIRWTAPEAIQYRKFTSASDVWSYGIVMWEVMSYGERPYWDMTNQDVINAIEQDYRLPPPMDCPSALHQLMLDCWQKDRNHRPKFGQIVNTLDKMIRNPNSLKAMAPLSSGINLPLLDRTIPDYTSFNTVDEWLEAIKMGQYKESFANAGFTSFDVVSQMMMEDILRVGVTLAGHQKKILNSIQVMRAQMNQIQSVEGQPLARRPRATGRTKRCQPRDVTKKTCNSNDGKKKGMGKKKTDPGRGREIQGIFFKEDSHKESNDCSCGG

| Compound | effect on | action | method | tested at | measurement | result |
| --- | --- | --- | --- | --- | --- | --- |
| CO[C@@H]1[C@H](N(C)C(=O)c2ccccc2)C[C@H]2O[C@]1(C)n1c3ccccc3c3c4c(c5c6ccccc6n2c5c31)C(=O)NC4 | enzyme activity | inhibitor | – | 1 µM | inhibition | 0% |
| CCCCC(=O)Nc1ccc(-c2ccc3ncn(CCC)c(=O)c3c2)cn1 | binding | – | competition with immobilised ligand | 0.5 µM | remaining binding | 100% |
| Cc1cc(O)c(-c2ccc([C@@H](C)CN(C)C)cc2)c2c1[nH]c(=O)c1sccc12 | cell-free assay | inhibitor | – | 0.1 µM | inhibition | 0.144% |
| C[C@H]1CC[C@H](n2c3cnccc3c3cnc(Nc4ccc5c(n4)CCN(C(=O)CO)C5)nc32)CC1 | cell-free assay | – | competition with immobilised ligand | 1 µM | remaining binding | 100% |
| CC(C)S(=O)(=O)c1ccc2nccc(Nc3ccc4sc(C5CCCC5)nc4c3)c2c1 | enzyme activity | inhibitor | – | 1 µM | activity vs control | 109% |
| C1=C/COCc2cc(ccc2OCCN2CCCC2)Nc2nccc(n2)-c2cccc(c2)COC/1 | binding | – | – | 0.1 µM | remaining binding | 88% |
| Cc1ccc(NC(=O)c2ccnc(C(F)(F)F)c2)cc1-c1cc(OCCO)nc(N2CCOCC2)c1 | binding | – | competition with immobilised ligand | 1 µM | remaining binding | 85% |
| CC#CC(=O)N1CCC[C@H]1c1nc(-c2ccc(C(=O)Nc3ccccn3)cc2)c2c(N)nccn12 | enzyme activity | inhibitor | – | 1 µM | inhibition | 6% |
